# Source: PMC11131057 (Blood Advances, 2024)
# Where two headings read alike, the source gives them in different places.
# How the values were obtained:
# [1] = tested on: AML; details: cited from earlier work
# [2] = tested on: relapsed and/or refractory AML; assay: Phase 1 dose escalation: response in patients with R/R AML; format: in vivo, human
# [3] = format: in vivo, human; details: for Aspartate aminotransferase elevation, related TEAE / Creatine kinase increase, related TEAE / Diarrhea, related TEAE / Nausea, related TEAE: 54 participants
# [4] = biological target: T1, FLT3 (Homo sapiens, UniProt P36888); assay: Plasma inhibitory activity; format: cell-based
# T1 sequence (P36888 27-993): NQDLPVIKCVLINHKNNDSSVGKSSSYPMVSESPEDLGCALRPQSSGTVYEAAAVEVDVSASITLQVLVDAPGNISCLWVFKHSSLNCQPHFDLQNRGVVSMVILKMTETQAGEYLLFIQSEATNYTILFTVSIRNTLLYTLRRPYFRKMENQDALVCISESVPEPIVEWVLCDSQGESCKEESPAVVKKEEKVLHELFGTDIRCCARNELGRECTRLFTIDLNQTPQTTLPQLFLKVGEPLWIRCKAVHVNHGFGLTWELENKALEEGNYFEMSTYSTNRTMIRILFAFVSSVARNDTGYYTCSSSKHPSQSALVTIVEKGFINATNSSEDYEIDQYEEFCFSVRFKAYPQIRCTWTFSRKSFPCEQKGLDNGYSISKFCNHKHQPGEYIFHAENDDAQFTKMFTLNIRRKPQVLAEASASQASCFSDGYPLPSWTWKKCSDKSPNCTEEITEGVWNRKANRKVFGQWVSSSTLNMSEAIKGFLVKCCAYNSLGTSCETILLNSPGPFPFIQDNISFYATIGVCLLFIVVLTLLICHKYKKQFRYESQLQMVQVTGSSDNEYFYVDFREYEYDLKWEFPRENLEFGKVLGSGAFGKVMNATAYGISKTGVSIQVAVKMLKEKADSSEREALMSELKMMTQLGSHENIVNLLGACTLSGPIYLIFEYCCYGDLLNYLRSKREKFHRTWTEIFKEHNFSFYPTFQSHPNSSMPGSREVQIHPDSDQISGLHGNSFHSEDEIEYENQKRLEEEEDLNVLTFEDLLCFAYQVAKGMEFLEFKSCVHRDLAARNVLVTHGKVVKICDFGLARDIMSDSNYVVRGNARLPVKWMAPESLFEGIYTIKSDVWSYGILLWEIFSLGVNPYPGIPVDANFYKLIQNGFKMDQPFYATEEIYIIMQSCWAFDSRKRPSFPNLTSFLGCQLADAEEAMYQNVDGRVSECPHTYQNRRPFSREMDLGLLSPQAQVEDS
# Procedure, shortened: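 Ex vivo surrogate for in vivo FLT3 inhibition. Participant plasma was prepared from lithium-heparin whole blood collected at cycle 1 time points, including pre-dose troughs on days 8 and 15. It was tested on FLT3-ITD Molm14 cells, and P-FLT3 was expressed as a percentage of baseline. Drug concentration in the same samples was measured by mass spectrometry and paired with PIA values across QD and BID cohorts.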
# [5] = Pharmacokinetic analysis of plasma FF-10101 concentration in trial participants; format: in vivo, human
# [6] = tested on: FLT3-TKD mutations; details: cited from earlier work
# [7] = 40 response-evaluable participants
# [8] = participants with history of FLT3-mutated AML at FLT3-inhibitory doses (150 mg QD, 225 mg QD, 50 mg BID, 75 mg BID)
compound,measurement,setting,value
CO[C@@H]1[C@H](N(C)C(=O)c2ccccc2)C[C@H]2O[C@]1(C)n1c3ccccc3c3c4c(c5c6ccccc6n2c5c31)C(=O)NC4 [Midostaurin],single-agent activity,[1],no single-agent activity
CCCNc1nc(Nc2ccc(C#N)cc2)ncc1C#CCCCNC(=O)[C@H](C)N(C)C(=O)/C=C/CN(C)C [FF-10101],number of CR,[2]; [7],1
same,number of CRh,[2]; [7],1
same,number of CRp,[2]; [7],2
same,number of PR,[2]; [7],1
same,overall response rate (CR + CRh + CRp + PR),[2]; [7],12.5%
same,number of CR,[2]; [8],1
same,number of CRp,[2]; [8],2
same,number of PR,[2]; [8],1
same,participants with DLT,"[3]; 50 mg BID cohort, grade 3 maculopapular rash",1 of 7
same,participants with DLTs,"[3]; 100 mg BID cohort, 5 participants",2 participants
same,participants reporting at least 1 treatment emergent AE (TEAE),"[3]; 53 of 54 participants, all cohorts",98.1%
same,participants reporting diarrhea,[3]; <100 mg/dose,21.2%
same,"Aspartate aminotransferase elevation, related TEAE",[3]; All grades,14 (25.9) participants (%)
same,"Creatine kinase increase, related TEAE",[3]; All grades,16 (29.6) participants (%)
same,"Diarrhea, related TEAE",[3]; All grades,15 (27.8) participants (%)
same,"Nausea, related TEAE",[3]; All grades,19 (35.2) participants (%)
same,"Aspartate aminotransferase elevation, related TEAE",[3]; Grade 1-2,10 (18.5) participants (%)
same,"Creatine kinase increase, related TEAE",[3]; Grade 1-2,11 (20.4) participants (%)
same,"Diarrhea, related TEAE",[3]; Grade 1-2,13 (24.1) participants (%)
same,"Nausea, related TEAE",[3]; Grade 1-2,19 (35.2) participants (%)
same,"Aspartate aminotransferase elevation, related TEAE",[3]; Grade ≥3,4 (7.4) participants (%)
same,"Creatine kinase increase, related TEAE",[3]; Grade ≥3,5 (9.3) participants (%)
same,"Diarrhea, related TEAE",[3]; Grade ≥3,2 (3.7) participants (%)
same,"Nausea, related TEAE",[3]; Grade ≥3,0 (0) participants (%)
same,participants with grade 3 diarrhea,[3]; all cohorts,4 participants
same,recommended phase 2 dose (RP2D),[3]; oral,75 mg BID
same,maximum tolerated dose (MTD),"[3]; oral, 28-day cycles",75 mg BID
same,participants reporting grade 1-3 diarrhea,"[3]; ≥100 mg/dose (100 mg QD, 150 mg QD, 225 mg QD, 100 mg BID)",76.2%
same,dose levels at which inhibition of P-FLT3 was most effective,"[4]; PIA, escalating doses","150 mg daily, 225 mg daily, 50 mg BID, and 75 mg BID"
same,plasma concentration of FF-10101 associated with more complete inhibition (PIA),[4]; cycle 1 plasma samples,> 100 ng/mL
same,FF-10101 concentration achieving maximal trough suppression of P-FLT3 activity,[4]; maximal trough suppression eg <5% of baseline,> 200 ng/mL
same,effect of food on absorption,[5]; after oral dosing,unaffected by food
same,half-life,"[5]; human, plasma, po",~10 h
CNC(=O)c1cc(Oc2ccc(NC(=O)Nc3ccc(Cl)c(C(F)(F)F)c3)cc2)ccn1 [Sorafenib],activity against FLT3-TKD mutations,[6],inactive
